Assay results from publication PMC4806784 (Investigational new drugs, 2015).

What was measured:
Safety and tolerability = assay type: in vivo
[1] = test system: other kinases, including both Aurora B and Aurora C; settings: cited from earlier work
[2] = test system: phospho-Aurora B (pAurB) and phospho-histone H3 (pHH3); test: Immunohistochemistry of hair follicles and skin biopsies; assay type: in vivo, human; settings: Panel 1 (MT), pre- and post-dose hair follicles and skin biopsies
Outline: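 Plucked scalp hair follicles (from at least 15 hair shafts) and skin punch biopsies were taken pre-dose and on Cycle 1 Day 2, 4 (±1) h after the third oral BID Q12hr dose. Only Panel 1 monotherapy patients were sampled. Phospho-Aurora B and phospho-histone H3 were assessed by immunohistochemistry as change from baseline.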

[3] = test system: human tumor cell lines and xenograft models; settings: subset of human tumor cell lines and xenograft models; cited from earlier work
[4] = Crossover from Panel 1 to Panel 2 (n = 4)
[5] = Panel 2: MK-5108 CT with docetaxel 60 mg/m^2 (n = 17)
[6] = Panel 2: MK-5108 CT with docetaxel (N = 17)

## O=C(O)[C@]1(Cc2cccc(Nc3nccs3)n2)CC[C@@H](Oc2cccc(Cl)c2F)CC1 [MK-5108]
Safety and tolerability; Crossover (N = 4)
  Drug-related AEs by SOC: Blood and lymphatic system disorders: 2 (50.0) n (%)
  Drug-related AEs by SOC: Gastrointestinal disorders: 1 (25.0) n (%)
  Drug-related AEs by SOC: General disorders and administration site conditions: 2 (50.0) n (%)
  Drug-related AEs by SOC: Infections and infestations: 0 (0.0) n (%)
  Drug-related AEs by SOC: Investigations: 1 (25.0) n (%)
  Drug-related AEs by SOC: Metabolism and nutrition disorders: 2 (50.0) n (%)
  Drug-related AEs by SOC: Musculoskeletal and connective tissue disorders: 1 (25.0) n (%)
  Drug-related AEs by SOC: Nervous system disorders: 1 (25.0) n (%)
  Drug-related AEs by SOC: Respiratory, thoracic and mediastinal disorders: 1 (25.0) n (%)
  Drug-related AEs by SOC: Skin and subcutaneous tissue disorders: 1 (25.0) n (%)
  Drug-related AEs by SOC: Vascular disorders: 0 (0.0) n (%)
  Patients with drug-related AEs, highest grade: Grade 1: 1 (25.0) n (%)
  Patients with drug-related AEs, highest grade: Grade 2: 0 (0.0) n (%)
  Patients with drug-related AEs, highest grade: Grade 3: 1 (25.0) n (%)
  Patients with drug-related AEs, highest grade: Grade 4: 1 (25.0) n (%)
  Patients with no drug-related AEs: 1 (25.0) n (%)
  Patients with one or more drug-related AEs: 3 (75.0) n (%)
Safety and tolerability; [4]
  Death: 0 n (%)
  Discontinued treatment due to a drug-related AE: 0 n (%)
  Discontinued treatment due to a drug-related SAE: 0 n (%)
  Discontinued treatment due to an SAE: 0 n (%)
  Discontinued treatment due to any AE: 0 n (%)
  Patients with any AE: 4 (100.0) n (%)
  Patients with drug-related AE: 3 (75.0) n (%)
  Patients with no AE: 0 n
  Patients with serious AE: 0 n (%)
  Patients with serious drug-related AE: 0 n (%)
Safety and tolerability; MK-5108 MT, doses up to 1800 mg Q12hr
  MTD: not established
Safety and tolerability; MT, doses up to 1800 mg Q12hr (3600 mg/day)
  tolerability: generally well tolerated
Safety and tolerability; Panel 1 (MT)
  patients experiencing a DLT: no patients
  patients with a Grade 3 or 4 drug-related AE: No patients
Safety and tolerability; Panel 1 (MT), 11/14
  AEs (all grades and doses) by SOC: General disorders and administration site conditions: 78.6%
Safety and tolerability; Panel 1 (MT), 12/14
  AEs (all grades and doses) by SOC: Gastrointestinal disorders: 85.7%
Safety and tolerability; Panel 1: MK-5108 MT (N = 14)
  Drug-related AEs by SOC: Blood and lymphatic system disorders: 4 (28.6) n (%)
  Drug-related AEs by SOC: Gastrointestinal disorders: 7 (50.0) n (%)
  Drug-related AEs by SOC: General disorders and administration site conditions: 7 (50.0) n (%)
  Drug-related AEs by SOC: Infections and infestations: 0 (0.0) n (%)
  Drug-related AEs by SOC: Investigations: 2 (14.3) n (%)
  Drug-related AEs by SOC: Metabolism and nutrition disorders: 2 (14.3) n (%)
  Drug-related AEs by SOC: Musculoskeletal and connective tissue disorders: 1 (7.1) n (%)
  Drug-related AEs by SOC: Nervous system disorders: 3 (21.4) n (%)
  Drug-related AEs by SOC: Respiratory, thoracic and mediastinal disorders: 1 (7.1) n (%)
  Drug-related AEs by SOC: Skin and subcutaneous tissue disorders: 1 (7.1) n (%)
  Drug-related AEs by SOC: Vascular disorders: 0 (0.0) n (%)
  Patients with drug-related AEs, highest grade: Grade 1: 3 (21.4) n (%)
  Patients with drug-related AEs, highest grade: Grade 2: 5 (35.7) n (%)
  Patients with drug-related AEs, highest grade: Grade 3: 0 (0.0) n (%)
  Patients with drug-related AEs, highest grade: Grade 4: 0 (0.0) n (%)
  Patients with no drug-related AEs: 6 (42.9) n (%)
  Patients with one or more drug-related AEs: 8 (57.1) n (%)
Safety and tolerability; Panel 1: MK-5108 MT (n = 14)
  Death: 1 (7.1) n (%)
  Discontinued treatment due to a drug-related AE: 0 n (%)
  Discontinued treatment due to a drug-related SAE: 0 n (%)
  Discontinued treatment due to an SAE: 1 (7.1) n (%)
  Discontinued treatment due to any AE: 2 (14.3) n (%)
  Patients with any AE: 14 (100.0) n (%)
  Patients with drug-related AE: 8 (57.1) n (%)
  Patients with no AE: 0 n
  Patients with serious AE: 4 (28.6) n (%)
  Patients with serious drug-related AE: 0 n (%)
Safety and tolerability; Panel 2 (CT), 100 mg Q12hr (200 mg/day), febrile neutropenia (Grade 3)
  patients experiencing a DLT: one patient
Safety and tolerability; Panel 2 (CT), 150 mg Q12hr, 6 patients
  patients experiencing any DLTs: None
Safety and tolerability; Panel 2 (CT), 225 mg Q12hr (450 mg/day), febrile neutropenia (Grade 4) and infection (Grade 3)
  DLTs: 2
Safety and tolerability; Panel 2 (CT), 12/17
  AEs (all grades and doses) by SOC: Gastrointestinal disorders: 70.6%
  AEs (all grades and doses) by SOC: Metabolism and nutrition disorders: 70.6%
  AEs (all grades and doses) by SOC: Skin and subcutaneous tissue disorders: 70.6%
  patients with a Grade 3 or 4 drug-related AE: 70.6%
Safety and tolerability; Panel 2 (CT), 15/17
  AEs (all grades and doses) by SOC: Blood and lymphatic system disorders: 88.2%
  AEs (all grades and doses) by SOC: General disorders and administration site conditions: 88.2%
Safety and tolerability; [5]
  Death: 0 n (%)
  Discontinued treatment due to a drug-related AE: 1 (5.9) n (%)
  Discontinued treatment due to a drug-related SAE: 1 (5.9) n (%)
  Discontinued treatment due to an SAE: 2 (11.8) n (%)
  Discontinued treatment due to any AE: 2 (11.8) n (%)
  Patients with any AE: 17 (100.0) n (%)
  Patients with drug-related AE: 15 (88.2) n (%)
  Patients with no AE: 0 n
  Patients with serious AE: 9 (52.9) n (%)
  Patients with serious drug-related AE: 4 (23.5) n (%)
Safety and tolerability; [6]
  Drug-related AEs by SOC: Blood and lymphatic system disorders: 14 (82.4) n (%)
  Drug-related AEs by SOC: Gastrointestinal disorders: 11 (64.7) n (%)
  Drug-related AEs by SOC: General disorders and administration site conditions: 11 (64.7) n (%)
  Drug-related AEs by SOC: Infections and infestations: 4 (23.5) n (%)
  Drug-related AEs by SOC: Investigations: 5 (29.4) n (%)
  Drug-related AEs by SOC: Metabolism and nutrition disorders: 9 (52.9) n (%)
  Drug-related AEs by SOC: Musculoskeletal and connective tissue disorders: 5 (29.4) n (%)
  Drug-related AEs by SOC: Nervous system disorders: 3 (17.6) n (%)
  Drug-related AEs by SOC: Respiratory, thoracic and mediastinal disorders: 5 (29.4) n (%)
  Drug-related AEs by SOC: Skin and subcutaneous tissue disorders: 8 (47.1) n (%)
  Drug-related AEs by SOC: Vascular disorders: 2 (11.8) n (%)
  Patients with drug-related AEs, highest grade: Grade 1: 0 (0.0) n (%)
  Patients with drug-related AEs, highest grade: Grade 2: 3 (17.6) n (%)
  Patients with drug-related AEs, highest grade: Grade 3: 6 (35.3) n (%)
  Patients with drug-related AEs, highest grade: Grade 4: 6 (35.3) n (%)
  Patients with no drug-related AEs: 2 (11.8) n (%)
  Patients with one or more drug-related AEs: 15 (88.2) n (%)
Safety and tolerability; Total (N = 35)
  Drug-related AEs by SOC: Blood and lymphatic system disorders: 20 (57.1) n (%)
  Drug-related AEs by SOC: Gastrointestinal disorders: 19 (54.3) n (%)
  Drug-related AEs by SOC: General disorders and administration site conditions: 20 (57.1) n (%)
  Drug-related AEs by SOC: Infections and infestations: 4 (11.4) n (%)
  Drug-related AEs by SOC: Investigations: 8 (22.9) n (%)
  Drug-related AEs by SOC: Metabolism and nutrition disorders: 13 (37.1) n (%)
  Drug-related AEs by SOC: Musculoskeletal and connective tissue disorders: 7 (20.0) n (%)
  Drug-related AEs by SOC: Nervous system disorders: 7 (20.0) n (%)
  Drug-related AEs by SOC: Respiratory, thoracic and mediastinal disorders: 7 (20.0) n (%)
  Drug-related AEs by SOC: Skin and subcutaneous tissue disorders: 10 (28.6) n (%)
  Drug-related AEs by SOC: Vascular disorders: 2 (5.7) n (%)
  Patients with drug-related AEs, highest grade: Grade 1: 4 (11.4) n (%)
  Patients with drug-related AEs, highest grade: Grade 2: 8 (22.9) n (%)
  Patients with drug-related AEs, highest grade: Grade 3: 7 (20.0) n (%)
  Patients with drug-related AEs, highest grade: Grade 4: 7 (20.0) n (%)
  Patients with no drug-related AEs: 9 (25.7) n (%)
  Patients with one or more drug-related AEs: 26 (74.3) n (%)
[1]
  target specificity relative to other kinases: comparatively high target specificity
[2]
  change from baseline in pHH3 and pAurB (IHC): no clear dose-related increases
[3]
  single-agent activity: modest single-agent activity
